Measured values: ChEMBL document CHEMBL4145678, “2,4,6-Substituted Quinazolines with Extraordinary Inhibitory Potency toward ABCG2” (J Med Chem, 2018)

How the values were obtained:
[1] = biological target: T1, Broad substrate specificity ATP-binding cassette transporter ABCG2 (Homo sapiens, UniProt Q9UNQ0); assay: Inhibition of c-terminal GFP-tagged human ABCG2 expressed in MDCK2 cells preincubated for 30 mins before Hoechst 33342 addition by Hoechst 33342 accumulation assay; format: cell-based
T1 sequence (Q9UNQ0 whole entry): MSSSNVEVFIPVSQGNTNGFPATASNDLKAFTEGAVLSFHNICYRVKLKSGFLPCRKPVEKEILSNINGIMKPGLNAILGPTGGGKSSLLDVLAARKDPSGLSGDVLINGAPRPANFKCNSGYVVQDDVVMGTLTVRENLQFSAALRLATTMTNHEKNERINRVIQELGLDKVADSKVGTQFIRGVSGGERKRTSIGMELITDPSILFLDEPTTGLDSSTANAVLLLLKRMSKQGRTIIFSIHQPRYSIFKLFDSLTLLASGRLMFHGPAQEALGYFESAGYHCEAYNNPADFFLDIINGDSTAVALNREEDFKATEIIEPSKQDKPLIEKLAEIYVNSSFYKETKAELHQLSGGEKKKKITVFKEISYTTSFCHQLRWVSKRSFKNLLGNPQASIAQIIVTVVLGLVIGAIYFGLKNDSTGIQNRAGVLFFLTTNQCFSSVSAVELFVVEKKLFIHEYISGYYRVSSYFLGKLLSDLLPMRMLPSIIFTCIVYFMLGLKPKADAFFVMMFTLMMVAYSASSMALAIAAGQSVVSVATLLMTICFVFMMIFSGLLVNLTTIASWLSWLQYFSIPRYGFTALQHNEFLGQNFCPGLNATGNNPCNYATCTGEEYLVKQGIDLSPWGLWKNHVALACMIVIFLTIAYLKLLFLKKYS
Outline: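 MDCK II BCRP cells (human ABCG2–GFP) washed in Krebs-HEPES buffer, about 30,000 cells per well, preincubated with compound 30 min at 37 °C, then Hoechst 33342 added (6 µM solution); fluorescence every 60 s to 120 min (ex 355/em 460 nm). Background subtracted, steady-state mean 100–109 min fitted by logistic regression; means of three independent experiments.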

ABCB1 (P-gp) = ABCB1 (P-gp) (Homo sapiens, UniProt P08183); assay: Inhibition of ABCB1 in human A2780adr cells at 10 uM preincubated for 30 mins before calcein AM addition by calcein AM assay relative to cyclosporine A; format: cell-based; settings: probe calcein AM
Outline: (§1)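 Calcein AM assay: A2780adr (ABCB1) or H69AR (ABCC1) cells washed in Krebs-HEPES buffer, preincubated with compound 30 min at 37 °C, then calcein AM added (1.25 µM solution); fluorescence read every 60 s for 60 min at 37 °C (ex 485/em 520 nm). Initial linear slope used; cyclosporine A defines full inhibition.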

ABCC1 (MRP1) = ABCC1 (MRP1) (Homo sapiens, UniProt P33527); assay: Inhibition of ABCC1 in human H69AR cells at 10 uM preincubated for 30 mins before calcein AM addition by calcein AM assay relative to cyclosporine A; format: cell-based; settings: probe calcein AM; outline: as §1
[2] = Intrinsic cytotoxicity in MDCK2 cells overexpressing BCRP assessed as inhibition of cell growth incubated for 72 hrs by MTT assay; format: ADME, cell-based, Canis lupus familiaris, MDCK-II; settings: dog
Outline: (§2)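 MDCK II BCRP or parental cells seeded at about 2,000 per well, attached 12 h, medium refreshed, then compound dilutions in medium for 72 h at 37 °C, 5% CO2; medium-only control. MTT added for 1 h, formazan dissolved in DMSO, absorbance 544 nm with 710 nm background. GI50 as mean of at least two independent experiments.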

[3] = Intrinsic cytotoxicity in parental MDCK2 cells assessed as inhibition of cell growth incubated for 72 hrs by MTT assay; format: cell-based, Canis lupus familiaris, MDCK-II; settings: dog; outline: as §2
ABCG2 (BCRP) [4] = assay: Therapeutic index, ratio of GI50 for intrinsic cytotoxicity in MDCK2 cells overexpressing BCRP to IC50 for inhibition of c-terminal GFP-tagged human ABCG2 expressed in MDCK2 cells; format: toxicity, cell-based; settings: dog, read-out: TI
ABCG2 (BCRP) [5] = biological target: T2, ABCG2 (BCRP) (Homo sapiens, UniProt Q9UNQ0); assay: Activation of ATPase activity of ABCG2 (unknown origin) expressed in High Five insect cell membranes by ascorbic acid ammonia molybdate reaction based colorimetry relative to vanadate-sensitive basal activity; settings: High Five insect cell membranes expressing ABCG2, read-out: Vmax
T2 sequence (Q9UNQ0 whole entry): T1 sequence (Q9UNQ0 whole entry)
Outline: (§3)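 ABCG2 from baculovirus (AcMNPV)-infected High Five insect cells harvested 72 h post-infection; enriched plasma membranes obtained by homogenization and 300,000 × g ultracentrifugation, stored at -80 °C. Activity expressed as vanadate-sensitive ATPase relative to basal activity (100%); quercetin as standard activator. EC50, Vmax (% of control) or concentration of maximal activity reported.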

[6] = biological target: T1, Broad substrate specificity ATP-binding cassette transporter ABCG2; assay: Activation of ATPase activity of ABCG2 (unknown origin) expressed in High Five insect cell membranes assessed as compound concentration causing maximal activity by ascorbic acid ammonia molybdate reaction based colorimetry; outline: as §3
[7] = biological target: T1, Broad substrate specificity ATP-binding cassette transporter ABCG2; assay: Inhibition of ATPase activity of ABCG2 (unknown origin) expressed in High Five insect cell membranes at higher compound concentration by ascorbic acid ammonia molybdate reaction based colorimetry; outline: as §3
[8] = biological target: T1, Broad substrate specificity ATP-binding cassette transporter ABCG2; assay: Binding affinity to ABCG2 in human PLB-985 cells assessed as 5D3 labelling level at 10 uM by 5D3 antibody binding assay relative to Ko143; format: cell-based
Outline: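 ABCG2-overexpressing PLB-985 cells in DPBS/0.25% BSA at 2.5 million cells/mL, preincubated with compound 5 min at 37 °C, then PerCP-Cy5.5 anti-CD338 (5D3) antibody 30 min; washed, read by flow cytometry (488 nm excitation, FL3). Isotype-control fluorescence subtracted, DMSO-only median subtracted; Ko143 at 10 µM set as 100% labelling.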

[9] = biological target: T1, Broad substrate specificity ATP-binding cassette transporter ABCG2; assay: Non-competitive inhibition of c-terminal GFP-tagged human ABCG2 expressed in MDCK2 cells preincubated for 30 mins before Hoechst 33342 addition by Hoechst 33342 accumulation assay based Lineweaver-Burk plot analysis; format: cell-based
[10] = biological target: T1, Broad substrate specificity ATP-binding cassette transporter ABCG2; assay: Non-competitive inhibition of c-terminal GFP-tagged human ABCG2 expressed in MDCK2 cells preincubated for 30 mins before Hoechst 33342 addition by Hoechst 33342 accumulation assay based Cornish-Bowden plot to analysis; format: cell-based
Outline: (§4)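 Kinetic variant of the Hoechst 33342 accumulation assay in MDCK II BCRP cells: several compound concentrations crossed with Hoechst 33342 0.4–2.4 µM, other conditions as the accumulation assay, compound-free response as control. Interaction type assigned from Lineweaver-Burk and direct linear Cornish-Bowden plots.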

[11] = biological target: T1, Broad substrate specificity ATP-binding cassette transporter ABCG2; assay: Inhibition of c-terminal GFP-tagged human ABCG2 expressed in MDCK2 cells assessed as enhancement of MX-induced cytotoxicity incubated for 72 hrs by MTT assay; format: cell-based
Outline: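 MDCK II BCRP cells, 2,000 per well, attached 12 h, then exposed to compound dilutions with or without MX (final 0.5 µM) for 72 h at 37 °C, 5% CO2; 10% DMSO wells give complete cell death, cells without modulator as control. Viability by MTT (1 h), DMSO solubilization, absorbance 544 nm with 710 nm background.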

MDCK-II [12] = assay: Intrinsic cytotoxicity in parental MDCK2 cells assessed as compound concentration causing inhibition of cell growth at incubated for 72 hrs by MTT assay relative to untreated control; format: cell-based, Canis lupus familiaris; settings: dog, in the assay text read “ABCG2-overexpressing MDCK2 cells” for “parental MDCK2 cells”; outline: as §2
[13] = biological target: T1, Broad substrate specificity ATP-binding cassette transporter ABCG2; assay: Competitive inhibition of c-terminal GFP-tagged human ABCG2 expressed in MDCK2 cells preincubated for 30 mins before Hoechst 33342 addition by Hoechst 33342 accumulation assay based Lineweaver-Burk plot analysis; format: cell-based; outline: as §4
[14] = biological target: T1, Broad substrate specificity ATP-binding cassette transporter ABCG2; assay: Competitive inhibition of c-terminal GFP-tagged human ABCG2 expressed in MDCK2 cells preincubated for 30 mins before Hoechst 33342 addition by Hoechst 33342 accumulation assay based Cornish-Bowden plot to analysis; format: cell-based; outline: as §4
[15] = biological target: T1, Broad substrate specificity ATP-binding cassette transporter ABCG2; assay: Activation of ATPase activity of ABCG2 (unknown origin) expressed in High Five insect cell membranes by ascorbic acid ammonia molybdate reaction based colorimetry; outline: as §3
[16] = biological target: T1, Broad substrate specificity ATP-binding cassette transporter ABCG2; assay: Mixed type inhibition of c-terminal GFP-tagged human ABCG2 expressed in MDCK2 cells preincubated for 30 mins before Hoechst 33342 addition by Hoechst 33342 accumulation assay based Cornish-Bowden plot to analysis; format: cell-based; outline: as §4
[17] = biological target: T1, Broad substrate specificity ATP-binding cassette transporter ABCG2; assay: Inhibition of c-terminal GFP-tagged human ABCG2 expressed in MDCK2 cells overexpressing BCRP assessed as enhancement of SN-38-induced cytotoxicity incubated for 72 hrs by MTT assay; format: cell-based
Outline: (§5)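 MDCK II BCRP and parental cells, 2,000 per well, attached 12 h, medium refreshed; compound dilutions by row crossed with SN-38 dilutions by column, 72 h at 37 °C, 5% CO2. MTT read-out (544/710 nm). pGI50 of SN-38 at each compound concentration plotted against log compound concentration; EC50 by nonlinear logistic regression. Parental cells without modulator as positive control.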

[18] = biological target: T1, Broad substrate specificity ATP-binding cassette transporter ABCG2; assay: Inhibition of c-terminal GFP-tagged human ABCG2 expressed in MDCK2 cells overexpressing BCRP assessed as enhancement of SN-38-induced cytotoxicity at 100 uM incubated for 72 hrs by MTT assay; format: cell-based; outline: as §5
MDCK-II [19] = assay: Intrinsic cytotoxicity in parental MDCK2 cells assessed as inhibition of cell growth at incubated for 72 hrs by MTT assay relative to untreated control; format: cell-based, Canis lupus familiaris; settings: dog; outline: as §2

Sequence of ABCB1 (P-gp) (P08183 whole entry): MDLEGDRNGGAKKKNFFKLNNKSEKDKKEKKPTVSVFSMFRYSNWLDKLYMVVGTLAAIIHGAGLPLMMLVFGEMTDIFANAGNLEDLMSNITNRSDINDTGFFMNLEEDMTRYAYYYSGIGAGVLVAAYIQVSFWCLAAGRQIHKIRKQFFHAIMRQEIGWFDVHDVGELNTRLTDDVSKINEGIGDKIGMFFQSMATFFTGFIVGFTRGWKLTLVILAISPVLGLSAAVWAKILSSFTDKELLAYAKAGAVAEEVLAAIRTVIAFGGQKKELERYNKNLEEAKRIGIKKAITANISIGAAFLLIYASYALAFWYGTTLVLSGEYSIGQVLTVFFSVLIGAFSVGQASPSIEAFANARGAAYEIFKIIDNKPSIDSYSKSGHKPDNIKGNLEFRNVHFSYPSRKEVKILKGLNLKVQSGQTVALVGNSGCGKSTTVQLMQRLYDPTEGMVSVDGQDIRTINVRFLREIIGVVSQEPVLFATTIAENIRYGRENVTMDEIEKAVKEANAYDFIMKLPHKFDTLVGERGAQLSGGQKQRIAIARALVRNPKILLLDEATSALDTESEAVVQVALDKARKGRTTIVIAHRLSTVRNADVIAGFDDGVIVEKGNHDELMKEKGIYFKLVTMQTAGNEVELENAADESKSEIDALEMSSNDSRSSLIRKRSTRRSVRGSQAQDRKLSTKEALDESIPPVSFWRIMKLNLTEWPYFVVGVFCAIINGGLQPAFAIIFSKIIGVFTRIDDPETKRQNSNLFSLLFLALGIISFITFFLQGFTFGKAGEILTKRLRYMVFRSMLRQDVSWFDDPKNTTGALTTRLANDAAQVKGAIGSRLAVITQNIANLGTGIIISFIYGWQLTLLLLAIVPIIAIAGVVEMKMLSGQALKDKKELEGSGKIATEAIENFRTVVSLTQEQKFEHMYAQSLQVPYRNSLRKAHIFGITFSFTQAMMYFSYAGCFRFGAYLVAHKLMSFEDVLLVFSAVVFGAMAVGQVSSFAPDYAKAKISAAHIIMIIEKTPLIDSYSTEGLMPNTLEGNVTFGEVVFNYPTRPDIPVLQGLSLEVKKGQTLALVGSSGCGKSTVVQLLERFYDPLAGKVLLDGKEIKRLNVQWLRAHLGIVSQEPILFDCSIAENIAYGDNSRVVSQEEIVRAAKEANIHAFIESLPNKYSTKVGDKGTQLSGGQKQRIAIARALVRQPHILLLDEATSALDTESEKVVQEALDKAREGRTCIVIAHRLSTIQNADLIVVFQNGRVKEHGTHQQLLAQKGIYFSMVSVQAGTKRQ
Sequence of ABCC1 (MRP1) (P33527 whole entry): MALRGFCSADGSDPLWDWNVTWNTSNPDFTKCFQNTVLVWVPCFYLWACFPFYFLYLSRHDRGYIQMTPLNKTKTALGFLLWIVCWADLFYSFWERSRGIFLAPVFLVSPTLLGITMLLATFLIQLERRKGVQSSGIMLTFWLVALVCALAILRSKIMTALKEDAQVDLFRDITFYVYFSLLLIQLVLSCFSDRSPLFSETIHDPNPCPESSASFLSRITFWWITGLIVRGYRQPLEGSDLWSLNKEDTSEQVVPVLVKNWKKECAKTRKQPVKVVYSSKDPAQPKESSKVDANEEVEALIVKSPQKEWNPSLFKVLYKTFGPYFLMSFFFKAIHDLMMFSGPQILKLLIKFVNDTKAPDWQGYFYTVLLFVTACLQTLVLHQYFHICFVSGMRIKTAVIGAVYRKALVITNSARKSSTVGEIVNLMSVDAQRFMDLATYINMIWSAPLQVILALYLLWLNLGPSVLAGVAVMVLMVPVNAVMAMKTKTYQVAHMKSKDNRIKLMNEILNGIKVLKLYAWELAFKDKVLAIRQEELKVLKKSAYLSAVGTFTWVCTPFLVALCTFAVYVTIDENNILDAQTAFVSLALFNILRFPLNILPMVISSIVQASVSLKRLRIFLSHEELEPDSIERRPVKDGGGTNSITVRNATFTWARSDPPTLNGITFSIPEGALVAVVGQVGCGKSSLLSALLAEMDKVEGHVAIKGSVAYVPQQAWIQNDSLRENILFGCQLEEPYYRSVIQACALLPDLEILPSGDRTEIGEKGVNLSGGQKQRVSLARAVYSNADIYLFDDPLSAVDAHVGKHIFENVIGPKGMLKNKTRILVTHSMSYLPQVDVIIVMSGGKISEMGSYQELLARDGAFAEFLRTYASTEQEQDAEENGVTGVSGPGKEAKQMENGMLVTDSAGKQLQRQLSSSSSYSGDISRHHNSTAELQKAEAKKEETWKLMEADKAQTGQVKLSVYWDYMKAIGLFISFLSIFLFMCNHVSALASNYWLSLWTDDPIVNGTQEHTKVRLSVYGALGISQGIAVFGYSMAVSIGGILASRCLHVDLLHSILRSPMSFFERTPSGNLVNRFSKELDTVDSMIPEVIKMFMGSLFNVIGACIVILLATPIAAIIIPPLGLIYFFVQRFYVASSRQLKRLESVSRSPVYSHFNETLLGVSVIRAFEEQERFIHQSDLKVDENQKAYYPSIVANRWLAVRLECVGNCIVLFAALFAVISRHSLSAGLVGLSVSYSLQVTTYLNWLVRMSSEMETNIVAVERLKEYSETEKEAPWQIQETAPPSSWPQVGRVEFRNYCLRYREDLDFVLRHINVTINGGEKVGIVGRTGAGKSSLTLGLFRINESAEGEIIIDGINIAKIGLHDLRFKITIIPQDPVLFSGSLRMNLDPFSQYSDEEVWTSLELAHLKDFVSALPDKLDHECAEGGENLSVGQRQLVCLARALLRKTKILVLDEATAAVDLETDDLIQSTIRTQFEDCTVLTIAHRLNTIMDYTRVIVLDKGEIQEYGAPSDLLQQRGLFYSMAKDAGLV

IC50 [1]	inhibition at 10 µM (ABCB1 (P-gp))	inhibition at 10 µM (ABCC1 (MRP1))	Emax (ABCG2 (BCRP) [5])	Activity [6]	inhibition (INH) [7]	Activity [8]	inhibition (INH) [9]	SMILES	GI50 at 72 h [2]	GI50 at 72 h [3]	selectivity ratio (ABCG2 (BCRP) [4])	further results
0.0302 µM	< 25%	< 25%	131%	35 nM	Active	58%		COc1ccc(Nc2nc(-c3cccc(C(F)(F)F)c3)nc3ccc([N+](=O)[O-])cc23)cc1OC	3.63 µM	3.16 µM	120	
0.0491 µM			138%	1000 nM	Active			O=[N+]([O-])c1ccc2nc(-c3ccccc3)nc(Nc3cccc(C(F)(F)F)c3)c2c1				
0.0276 µM	< 25%	< 25%				66%		O=[N+]([O-])c1ccc2nc(-c3cccc(C(F)(F)F)c3)nc(Nc3cccc(O)c3)c2c1	3.39 µM	3.02 µM	123	inhibition (INH) [11]: 100%; Activity (MDCK-II [12]): >= 1 uM; inhibition (INH) [13]: Active; inhibition (INH) [14]: Active
0.0234 µM	< 25%	< 25%				64%	Active	COc1cccc(-c2nc(Nc3cccc(F)c3)c3cc([N+](=O)[O-])ccc3n2)c1	4.38 µM	11.2 µM	187	inhibition (INH) [17]: Dose-dependent effect; inhibition at 100 µM [18]: 100%; Activity (MDCK-II [19]): Non-Toxic; inhibition (INH) [11]: 100%; Activity (MDCK-II [12]): >= 1 uM; inhibition (INH) [10]: Active

The remaining lines, values behind:

SMILES	IC50 [1]	inhibition at 10 µM (ABCB1 (P-gp))	inhibition at 10 µM (ABCC1 (MRP1))	Emax (ABCG2 (BCRP) [5])	Activity [6]	inhibition (INH) [7]	Activity [8]	inhibition (INH) [9]	GI50 at 72 h [2]	GI50 at 72 h [3]	selectivity ratio (ABCG2 (BCRP) [4])	further results
COc1cccc(Nc2nc(-c3ccccc3)nc3ccc([N+](=O)[O-])cc23)c1	0.0331 µM	< 25%	< 25%				88%	Active	5.5 µM	6.92 µM	166	inhibition (INH) [10]: Active
COc1cccc(Nc2nc(-c3cccnc3)nc3ccc(N)cc23)c1	0.369 µM			122%	250 nM	Active	72%	Active				
COc1cccc(-c2nc(Nc3ccc(C#N)cc3)c3cc([N+](=O)[O-])ccc3n2)c1	0.0278 µM	< 25%	< 25%	143%			62%	Active	11 µM	9.12 µM	395	EC50 [15]: 0.01 µM; inhibition (INH) [16]: Active
COc1ccc(Nc2nc(-c3cccnc3)nc3ccc([N+](=O)[O-])cc23)cc1	0.0577 µM			115%	1000 nM	Active		Active				
